For assay [1], the system named is Saccharomyces cerevisiae. In words: Toxicity against Saccharomyces cerevisiae by disc diffusion method. In kind it is functional, organism-based. Summed up:
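Antifungal screen by disc diffusion. Dried extract, 50 mg dissolved in 1 mL CH2Cl2; 10 µL applied to each small filter disc under aseptic conditions, solvent left to evaporate overnight. Discs placed on malt extract agar plates inoculated with a lawn of yeast, incubated at 25 °C, and inhibition zones measured.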
A general note: A growth-free zone around the sample is the usual read-out of agar diffusion tests.

Assay [2] relates to Choristoneura fumiferana. In words: Toxicity against Choristoneura fumiferana assessed as reduction in body weight by diet incorporation assay. In kind it is functional, organism-based. Summed up:
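Spruce budworm diet-incorporation bioassay with disease-free larvae. Extract dissolved in CH2Cl2, mixed into synthetic diet at 400 µg/g, solvent evaporated overnight. Ten second-instar larvae per cup, 3 cups per extract, held at 25 °C, 55% RH, 16 h light/day until fifth instar (about 1 week). Each larva weighed and head capsule width measured. ANOVA with Fisher's LSD; rugulosin positive control, CH2Cl2 negative control.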

Assay [3] concerns Hep 3B2. Put plainly: Cytotoxicity against human Hep3B cells. It is filed as functional, cell-based.

SMILES strings stand for the structures. Active and inactive are the calls of the source. The rule behind the calls is not given here.

`COC(=O)c1ccc(O)c2c1C[C@@H](C)OC2=O`: the result in assay [1] and in assay [2] was Active.
In the case of `Cc1ccc(O)c2c1C[C@@H](C)OC2=O`, the outcome in assay [1] and in assay [2] was Active.
For the compound `C[C@@H]1Cc2cccc(O)c2C(=O)O1`, the result in assay [1] and in assay [2] was Active.
In the case of `COC(=O)c1c(O)c(C)cc2oc3cccc(O)c3c(=O)c12`, the outcome in assay [1] and in assay [2] was Active.
Consider `COc1cc(OC)c2c(c1)C(C)OC2=O` (stereo not drawn), for which the result in assay [1] and in assay [2] was Active.
Consider `COC(=O)c1c(OC)cc(OC)cc1C(C)=O`, for which the result in assay [1] and in assay [2] was Active.
Take `CCCCC1=C(C)COC1=O`: the result in assay [1] and in assay [2] was Active.
Turning to `COc1cc(OC)c(C(=O)O)c(C(C)=O)c1`, the outcome in assay [1] and in assay [2] was Active.
Turning to `OCCc1ccc(O)cc1`, the result in assay [3] was inactive. In addition, the outcome in assay [1] and in assay [2] was Active.
Consider `CCC[C@@H]1Cc2cc(OC)cc(O)c2C(=O)O1`, for which the outcome in assay [1] and in assay [2] was Active.
On to `C[C@@H]1Cc2c(C=O)ccc(O)c2C(=O)O1`, for which the outcome in assay [1] and in assay [2] was Active.

Source of the values: ChEMBL document CHEMBL1155892, “Characterization of polyketide metabolites from foliar endophytes of Picea glauca” (J Nat Prod, 2008).
